# Only some compounds are listed: those with a hit (about 0.62% of all), similar ones and a draw of the others.
# Abs 340nm = compound absorbs light at 340 nm | compound absorbance at 340 nm, fold over control | fold change at 10 µM | 65,000 tested, under 10 active | AID 708;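 active means at 10 µM dose, initial 340 nm absorbance at least 2 fold that of control wells; inactive means change under 2 fold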;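 further: initial absorbance extrapolated from kinetic A340 decline of NADH oxidation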
# HePTP inhibitor = blocks human HePTP tyrosine phosphatase. P35236. recombinant HePTP phosphatase activity, OD absorbance. inhibition, % at 20 µM. 110,000 compounds, 0.64% hits. AID 521; in the data active means inhibition above about 50%;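 further: plate controls were vehicle for no effect and reference inhibitor for full effect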
# Target sequence (P35236 whole entry, looked up): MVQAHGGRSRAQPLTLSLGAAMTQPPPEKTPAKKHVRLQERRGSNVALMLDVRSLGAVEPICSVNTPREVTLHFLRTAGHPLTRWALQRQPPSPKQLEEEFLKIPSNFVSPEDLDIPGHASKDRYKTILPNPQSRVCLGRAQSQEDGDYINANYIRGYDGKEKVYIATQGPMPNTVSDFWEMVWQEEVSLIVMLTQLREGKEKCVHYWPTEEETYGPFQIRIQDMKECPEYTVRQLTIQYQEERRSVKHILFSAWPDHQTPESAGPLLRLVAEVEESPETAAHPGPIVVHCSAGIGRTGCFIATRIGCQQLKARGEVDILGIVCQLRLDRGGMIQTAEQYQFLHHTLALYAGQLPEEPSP
# AP complement = alternative pathway complement inhibition, orthogonal assay; Human serum alternative complement pathway, LPS-coated ELISA, C3 deposition; tested in compound mixtures; inhibition, % at 5 µM; 62,000 compounds, 0.08% hits; AID 1235;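 active means inhibition above 30% in each of the two pooled mixtures holding the compound, so the lower value exceeds 30%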;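 further: 0% = serum in Mg-EGTA without compound and 100% = EDTA serum blank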
#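 Assay system: Human serum alternative complement pathway, C3 deposition on LPS-coated wells | Incubation: 1 h serum-compound exposure at 37 °C | Doses: 5 µM per compound in ten-compound mixtures | Read-out: Percent inhibition | Technique: ELISA with HRP anti-human C3 antibody, TMB substrate, absorbance 450 nm | Replication: Two pool placements per compound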
# * hit, by the source's call; nt = no result shown.
SMILES,Abs 340nm,HePTP inhibitor,AP complement
O=C(Oc1ccc(C(=S)N2CCOCC2)cc1)c1ccccc1Cl,nt,-12,nt
O=C(O)/C(=C\C=Nc1ccc(Br)cc1)Nc1ccc(Br)cc1,nt,-4,nt
Cc1ccc(-c2ccccc2)n1-c1ccc(O)c(C(=O)O)c1,nt,96*,nt
Cc1ccc(/C=C2\C=C(c3ccc(Cl)cc3)OC2=O)o1,nt,82*,nt
O=C1NC(=S)N(c2ccc(Cl)cc2)C(=O)/C1=C\c1ccc(-c2cccc(C(=O)O)c2)o1,nt,78*,nt
CCOC(=O)c1ccc(-c2ccc(/C=C3\C(=O)NC(=O)C(C#N)=C3C)o2)cc1,nt,-15,nt
CN(C)c1ccc(/C=C/c2nc3ccccc3c(=O)n2-c2cccc3ccccc23)cc1,nt,-9,nt
COc1ccc(C(=S)N2CCCC2)c(OC)c1,nt,94*,nt
Cc1cccc(OCC(O)CN2C(=O)NC(C)(C)C2=O)c1 (stereo unspecified),nt,104*,nt
O=C1N=C(N2CCOCC2)S/C1=C/c1ccc(Cl)cc1,nt,102*,nt
CCOc1cccc(=O)c2c(C)oc(C)c12,nt,-14,nt
CCOc1cc(/C=N/Nc2nc(-c3ccccc3)cs2)ccc1O,nt,-15,nt
O=C(/C=C/c1ccco1)Nc1ccccc1-c1ccccc1,nt,5,nt
CC(=O)Nc1ccc(C(=O)NNC(=O)Cc2ccc(Cl)cc2)cc1,nt,-4,nt
CC(C)(C)OC(=O)N[C@@H](Cc1ccccc1)c1nnc(S(=O)(=O)Cc2ccccc2)o1,1,2,31*
COc1cc(Cl)cc(/C=C2/C(=O)NC(=O)N(c3ccc(C)cc3)C2=O)c1O,nt,-2,nt
C=CCOc1ccc(/C=C2/C(=O)NN(c3ccc(C(=O)OCC)cc3)C2=O)cc1OC,nt,60*,nt
O=C(CCCOc1ccc(Cl)cc1Cl)n1cnc2ccccc21,nt,4,nt
COc1ccc(N=C2CC(C)(C)CC(=O)/C2=C(O)\C=C\c2ccccc2)cc1,nt,9,nt
O=C(CSc1nnc(-c2cccs2)n1-c1ccccc1)c1ccc(Cl)cc1,nt,10,nt
CCOC(=O)c1ccc(N2NC(=O)/C(=C/c3ccc(O)c(OCC)c3)C2=O)cc1,nt,-6,nt
CC1(C)NC(=O)N(CC(O)COc2cccc(F)c2)C1=O (stereo unspecified),0.98,0,3
Cc1ccc(-c2cc(C(=O)NC(C)C)c3ccccc3n2)cc1,nt,6,nt
CSc1cccc(NS(=O)(=O)c2ccccc2)c1,1.1,12,12

# Assay outcomes as filed in PubChem.
